Data published in PMC7904387 (Nature chemical biology, 2020).
Each block holds one compound with its values, some of them ahead of it. Non-standard residues stand in square brackets, D forms with d. Residues, ends and D or L forms follow the SMILES beside them. Nle = CCCC[C@H](N)C(=O)O

Legend:
advanced solid tumors = details: cited from earlier work
UBE1 [1] = target: T1, UBE1 (Homo sapiens, UniProt P22314); test: HXMS, deuterium exchange into peptide with and without UBE1; type: binding; details: incubation with UBE1, 10 sec labeling
T1 sequence (P22314 1-1058): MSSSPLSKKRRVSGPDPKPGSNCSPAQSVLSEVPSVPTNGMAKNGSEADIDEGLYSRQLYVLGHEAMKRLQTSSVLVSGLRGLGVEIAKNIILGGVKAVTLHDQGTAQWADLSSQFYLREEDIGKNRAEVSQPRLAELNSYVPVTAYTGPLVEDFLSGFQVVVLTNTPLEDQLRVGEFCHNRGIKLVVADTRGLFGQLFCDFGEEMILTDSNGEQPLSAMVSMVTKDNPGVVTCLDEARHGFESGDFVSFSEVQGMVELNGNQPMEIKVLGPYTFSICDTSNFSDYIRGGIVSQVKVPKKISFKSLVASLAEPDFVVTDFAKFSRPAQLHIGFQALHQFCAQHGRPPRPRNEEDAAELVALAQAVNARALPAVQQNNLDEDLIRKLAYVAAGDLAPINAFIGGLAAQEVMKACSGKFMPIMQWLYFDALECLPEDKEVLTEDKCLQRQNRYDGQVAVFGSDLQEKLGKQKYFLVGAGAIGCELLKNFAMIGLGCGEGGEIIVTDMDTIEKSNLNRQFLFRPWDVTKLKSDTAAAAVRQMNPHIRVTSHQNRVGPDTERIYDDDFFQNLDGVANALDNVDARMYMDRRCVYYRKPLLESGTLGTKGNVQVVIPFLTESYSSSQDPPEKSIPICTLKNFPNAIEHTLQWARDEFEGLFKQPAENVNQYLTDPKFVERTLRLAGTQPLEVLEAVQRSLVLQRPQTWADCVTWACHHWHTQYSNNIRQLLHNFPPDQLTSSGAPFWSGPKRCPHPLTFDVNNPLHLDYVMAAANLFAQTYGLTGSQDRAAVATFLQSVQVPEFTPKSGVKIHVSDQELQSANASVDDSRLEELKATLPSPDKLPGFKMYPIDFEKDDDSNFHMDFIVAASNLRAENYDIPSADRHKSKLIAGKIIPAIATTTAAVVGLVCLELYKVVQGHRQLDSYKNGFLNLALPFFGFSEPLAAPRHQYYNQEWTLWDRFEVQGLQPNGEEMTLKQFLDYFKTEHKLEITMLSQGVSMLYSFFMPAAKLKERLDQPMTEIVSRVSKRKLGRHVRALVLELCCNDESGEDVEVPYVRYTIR
Method in brief: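 Labelling was by 18-fold dilution into D2O buffer (pD 8) for 10 sec, quenched with guanidinium chloride/formic acid (pH 2), then LC-MS. Uptake was not back-exchange corrected. Difference = with UBE1 minus peptide alone; ≥2 biological replicates.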

UBE1 [2] = target: T1, UBE1; test: Streptavidin capture; type: binding; details: UBE1 10 pmol, biotinylated peptide 5 nmol
Method in brief: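 Recombinant human UBE1 (10 pmol) was incubated with C-terminally biotinylated peptide (5 nmol) or 0.5% DMSO for 1.5 h at 4°C in 50 mM NaCl, 20 mM HEPES pH 7.4, 5 mM DTT. Streptavidin agarose was added for another 1.5 h at 4°C. Beads were washed three times in NP-40 buffer and heat-eluted (70°C, 10 min). Read-out was SDS-PAGE with silver stain.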

Compound: NS(=O)(=O)OC[C@H]1C[C@@H](Nc2ccnc3cc(-c4cccc(SC(F)(F)F)c4)nn23)[C@H](O)[C@@H]1O [TAK-243]
stable disease, patients (advanced solid tumors; 11 patients of twenty evaluable): 55%
partial response, evaluable patients (advanced solid tumors; one of twenty evaluable patients): 5%

effect of UBE1 on deuterium exchange of the peptide, in words (UBE1 [1]): no meaningful effect
Compound: CCCC[C@H](NC(C)=O)C(=O)N[C@@H](CO)C(=O)N[C@H](C(=O)N1CCC[C@H]1C(=O)N[C@@H](C)C(=O)N[C@@H](CCCNC(=N)N)C(=O)N[C@@H](CCCNC(=N)N)C(=O)N[C@@H](CCCNC(=N)N)C(=O)N[C@@H](CC(C)C)C(=O)N[C@@H](CCCC)C(=O)N[C@@H](CCCNC(=N)N)C(=O)N[C@@H](CC(=O)O)C(=O)N[C@@H](Cc1ccccc1)C(=O)N[C@@H](CCCCN)C(=O)N[C@@H](CCCNC(=N)N)C(=O)N[C@@H](CC(C)C)C(=O)N[C@@H](CCC(N)=O)C(N)=O)[C@@H](C)O [UBE2A] (Ac-[Nle]STPARRRL[Nle]RDFKRLQ-NH2)

binding to recombinant UBE1 by streptavidin pull-down and silver stain, in words (UBE1 [2]): directly and robustly binds
Compound: BSTP8RRRLBRXFKRLQLys(biotin) (sidechain bridge or staple) [C-terminally biotinylated SAH-UBE2A]
